Data reported in the RNAGym collection of RNA variant scans (doi:10.1126/science.aae0568).
Fewer inactive variants are shown than the library holds.

B1: tRNA (parent)
chain: GUUCCGUUGGCGUAAUGGUAACGCGUCUCCCUCCUAAGGAGAAGACUGCGGGUUCGAGUCCCGUACGGAACG

Variants of: B1
Experiment: yeast fitness relative to wild type (ratio to wild type); higher = fitter; tRNA-Arg(CCU), competitive growth, 37 C, YPD
Procedure, shortened: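 Variants of the tRNA-Arg(CCU) gene, chemically synthesised with a 3% per-site mutation rate at 69 sites, were placed at the native genomic locus in Saccharomyces cerevisiae. The pooled strains were competed in YPD at 37°C for 24 hours in six parallel replicates. Gene amplicons from the start population and from each end population were read by 100-nucleotide paired-end sequencing. Darwinian fitness relative to wild type came from changes in genotype frequencies; genotypes needed ≥ 100 starting reads, and estimates < 0.5 were set to 0.5.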

Variant | yeast fitness
C11G C27G C29G C34U | 0.599
C11A G25C C29U C62A | ≤ 0.5
C11G A42U C49G G58C A69U | ≤ 0.5
C11A U13A C29A G48A C66U | ≤ 0.5
C11A U19G A36G U54C A69C | 0.54
C11A U32A C33U U47A G63A | ≤ 0.5
C11A G58A G68A | 0.621
C11A G58A G68U | ≤ 0.5
C11G C27G C55A | ≤ 0.5
C11A U19C C31U U53A | ≤ 0.5
C11G A45G G67A | 0.539
C11A U13A A42U C55A | ≤ 0.5
C11A G52C C61G | 0.618
C11G A15U C34A A42C | ≤ 0.5
C11A G18C C27G | 0.64
C11G A20C A43G U59C | ≤ 0.5
C11A U32C G67A | 0.606
C11A U54A | 0.602
C11A U54C | 0.596
C11A U16G C33U | ≤ 0.5
C11A U13C A14G G44C C46A C49G | ≤ 0.5
C11A G25C C29U A43U A65C A70U | ≤ 0.5
C11A U47C G52C | ≤ 0.5
C11G A69C A70U | 0.684

Variant | yeast fitness
C11A U16C G18C A45C A57U U59C | ≤ 0.5
C11A U16C U32G A36G C49G C55A | 0.53
C11A U47C | 0.689
C11A U13C C27A G63A | ≤ 0.5
C11A U19C A21U A43U G58C C60A C66U | 0.531
C11G A15U C55U | ≤ 0.5
C11G A14U G17A A36G G41A U53A G58C A70C | ≤ 0.5
C11G A42G A45U U47C U64C A70C | ≤ 0.5
C11A U19A G52A | ≤ 0.5
C11A G25C G44A A57G | ≤ 0.5
C11G A37C C62G C66U | ≤ 0.5
C11G A15C C24U A43U C66U | ≤ 0.5
C11G A45C U47C C61U A69G | ≤ 0.5
C11G C22U C24G C30G | ≤ 0.5
C11G A20U C27G C29U C62U | ≤ 0.5
C11G A40G | 0.567
C11G A15U C34A A42C G48A | 0.619
C11G A21U A40U U54A | 0.681
C11A U35G C46A C49U C60U | ≤ 0.5
C11G C24U A69C | ≤ 0.5
C11A U13G C55A | 0.659
C11A G23A A43U | ≤ 0.5
C11G C22U C30A | ≤ 0.5
C11G A42C A57U | 0.564

Variant | yeast fitness
C11A U28C A42G A43U C46U C62U | ≤ 0.5
C11A G68C | 0.656
C11G C22A C27G C31U U59A | 0.569
C11G A14C C30G A45G A57G | ≤ 0.5
C11G A70G | 0.581
C11G A70U | 0.655
C11A U16C U32G C49G C55A C66G A70C | ≤ 0.5
C11G A37C C46G G48A | ≤ 0.5
C11A G25C A57U | 0.513
C11A G58A G68A A69U A70U | ≤ 0.5
C11A U26A | 0.687
C11A U32A C33U G68C | ≤ 0.5
C11A G41A A57C | ≤ 0.5
C11A U19A C29A U32A U54C C55G C60G | ≤ 0.5
C11A U26C C29G C31U G52C C55A U59G | ≤ 0.5
C11G A21G G44C C61A C62U C66U | ≤ 0.5
C11G A21U G51C | ≤ 0.5
C11G C22A C31A A40G | ≤ 0.5
C11A U16C C34G A65G G67A | ≤ 0.5
C11A G39A | 0.63
C11G C27U A37U C49U | ≤ 0.5
C11G A20G U47G | ≤ 0.5
C11G C24U A42G | ≤ 0.5
C11G C24U G48A G67U A69C | ≤ 0.5

Variant | yeast fitness
C11A U13G C34G A43U C61G | ≤ 0.5
C11G A21C A36U | 0.511
C11G A14G U35A C66U | 0.535
C11G A40G C60U U64C | ≤ 0.5
C11G C24U G25A U47G | ≤ 0.5
C11G A15U C24G A40G C61A | ≤ 0.5
C11G A14G G17A G48C C62U C66G A70G | ≤ 0.5
C11A G50C C60U A70C | ≤ 0.5
C11G C24U A42G A65G | ≤ 0.5
C11A G44A G48A | 0.68
C11G C27U A43C A65G | ≤ 0.5
C11G A15U C31A G58C A70C | ≤ 0.5
C11A U32C | 0.739
C11A U28G C34U G67A | ≤ 0.5
C11G C27U A43C | 0.502
C11A U47C C62A | ≤ 0.5
C11A U16C U28C U32G C49G C55A | ≤ 0.5
C11G A20U C30G C34A A43C A69C | 0.76
C11G C24G G52C C55G | 0.813
C11G A21G C31G A42G | ≤ 0.5
C11G A15C G41A C49G | ≤ 0.5
C11A G41C | 0.714
C11G A20C C24G A37G | 0.542
C11G A20C C24G | ≤ 0.5

Variant | yeast fitness
C11G C27A C46G G50A C61U | ≤ 0.5
C11A U19C U26C A40U G44C C46U U64G | 0.514
C11G A14C C33G A45U C62G A65G | ≤ 0.5
C11A U19A U47C C55A C61U | ≤ 0.5
C11A U19G A36G C62A A69C | ≤ 0.5
C11G C24U G48C | 0.541
C11G A21G C29G A40C U54A | ≤ 0.5
C11G A20G U53C | ≤ 0.5
C11G A14U C24A C60A | ≤ 0.5
C11G A36U A45U G51C C55U | ≤ 0.5
C11G C24U C31G C33U A43U | ≤ 0.5
C11G A15G U54G | ≤ 0.5
C11G A15U C24G A40G A42U | ≤ 0.5
C11G A36U C66U | ≤ 0.5
C11G A14C A37C G44C | ≤ 0.5
C11A U16A | 0.58
C11A G51A U59A | ≤ 0.5
C11G A14C C30U G67U | ≤ 0.5
C11G A14G A37G G44A G63A | 0.55
C11G A36U U54A U64C A69U | ≤ 0.5
C11A U28C C46A C55U C61U | ≤ 0.5
C11G C22U U53C | ≤ 0.5
C11A G25C U28A A40U | 0.752
C11A G25A U53A | ≤ 0.5

Variant | yeast fitness
C11A U19A C27U A42U A45C C55U A69C | ≤ 0.5
C11G A21U U35A | ≤ 0.5
C11G A20G C24U C31G | ≤ 0.5
C11G C24U U28C C62A | ≤ 0.5
C11G A14U C24A A57C | 0.572
C11G A40G A45G G52A | 0.577
C11G A14G A21U A40U U54A C55U | ≤ 0.5
C11A U13A C31G | 0.608
C11G A20U G56A C60U | 0.678
C11A U13A A42U G50A C55A | ≤ 0.5
C11G A20U C24A G25C A40G G58C | ≤ 0.5
C11A G25C U26C C29U A65C A70U | 0.558
C11A U35A | 0.535
C11G C22A C31U A42G | 0.659
C11G A14G A37G G44A C60A C62U U64C G68A A69C | ≤ 0.5
C11A U35A U53A | ≤ 0.5
C11G A20C C55A G67C | ≤ 0.5
C11G C24G A42U | ≤ 0.5
C11G C22G C24U G50C | ≤ 0.5
C11G C24U C49A | 0.547
C11G A15G A21G A37G A57U C60U C62G | ≤ 0.5
C11G A21C C22G C30G A45U | 0.558
C11G C27A C66A | ≤ 0.5
C11G C27G C31A C60G | ≤ 0.5

Variant | yeast fitness
C11G C24G G44C | ≤ 0.5
C11A G38A A40U G50C C60G A70G | ≤ 0.5
C11A U59C C60A U64A | ≤ 0.5
C11G A57C | 0.571
C11A U13A A20U | ≤ 0.5
C11A U32G C61A | 0.58
C11A U19G A36G U54C A65U | 0.538
C11G A36G G39A G56A | ≤ 0.5
C11G A42G A45U | ≤ 0.5
C11G A20C A42C C49U A57U | ≤ 0.5
C11A U35A A37U | ≤ 0.5
C11G C24A C66U | ≤ 0.5
C11A U64C | 0.638
C11G C24G C55U A65U | ≤ 0.5
C11G A14G G48A C55U C66U G68C A69U | ≤ 0.5
C11G A69G | 0.652
C11G A69U | 0.608
C11G A69C | 0.683
C11G A14G G48A C55U A65C | 0.759
C11G C24A U28G | ≤ 0.5
C11A U16C U32G C49U G56A A65C | ≤ 0.5
C11G A21C U26A C34U | ≤ 0.5
C11A U54C A57U | 0.565
